{"data": "Experimental data collected from several papers", "target": "Ephrin type-B receptor 4 (EPHB4, Homo sapiens, UniProt P54760)", "Residues used in one study (P54760 16-987)": "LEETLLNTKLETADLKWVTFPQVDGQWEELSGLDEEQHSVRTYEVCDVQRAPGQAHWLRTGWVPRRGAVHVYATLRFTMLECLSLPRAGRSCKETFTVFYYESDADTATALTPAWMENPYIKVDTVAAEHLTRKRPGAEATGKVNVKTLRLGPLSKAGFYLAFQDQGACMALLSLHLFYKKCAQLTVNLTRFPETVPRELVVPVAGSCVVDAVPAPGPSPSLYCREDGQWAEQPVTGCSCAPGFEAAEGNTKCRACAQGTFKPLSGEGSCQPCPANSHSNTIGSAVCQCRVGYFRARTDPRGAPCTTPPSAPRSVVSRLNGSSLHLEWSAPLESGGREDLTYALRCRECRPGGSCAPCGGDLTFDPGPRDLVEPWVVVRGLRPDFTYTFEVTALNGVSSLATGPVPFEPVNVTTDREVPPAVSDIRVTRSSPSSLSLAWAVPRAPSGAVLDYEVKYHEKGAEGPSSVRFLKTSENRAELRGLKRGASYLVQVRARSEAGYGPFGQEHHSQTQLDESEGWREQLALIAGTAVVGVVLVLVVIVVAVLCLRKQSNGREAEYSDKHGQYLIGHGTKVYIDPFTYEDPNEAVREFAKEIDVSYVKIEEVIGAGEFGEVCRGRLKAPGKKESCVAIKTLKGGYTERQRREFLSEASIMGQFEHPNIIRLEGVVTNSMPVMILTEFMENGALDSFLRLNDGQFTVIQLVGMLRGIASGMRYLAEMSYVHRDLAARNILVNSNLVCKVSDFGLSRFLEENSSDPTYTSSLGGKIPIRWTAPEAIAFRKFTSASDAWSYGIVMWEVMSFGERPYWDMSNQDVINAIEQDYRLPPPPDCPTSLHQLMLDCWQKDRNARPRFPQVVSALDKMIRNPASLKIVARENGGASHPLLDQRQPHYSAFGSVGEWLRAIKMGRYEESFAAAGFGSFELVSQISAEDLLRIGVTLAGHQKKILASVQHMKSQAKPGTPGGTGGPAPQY", "note": "Compare with care: the assays were run in different laboratories."}
{"SMILES": "O=C(O)[C@@H]1[C@@H](Cn2nnc3ccccc3c2=O)CC[C@H]1C(=O)c1ccc(OCCC2CCOCC2)cc1", "assay": "cell-free assay, competition with immobilised ligand", "conditions": "1 µM", "remaining binding [%]": 100}
{"SMILES": "CCN1CCN(Cc2ccc(C(=O)Nc3ccc(C)c(Oc4ccc5c(c4)CC(=O)N5)c3)cc2C(F)(F)F)CC1", "assay": "binding, competition with immobilised ligand", "conditions": "1 µM", "remaining binding [%]": 90}
{"SMILES": "CN(CCCC(F)(F)F)c1nccc(-c2cnn3ncccc23)n1", "assay": "binding", "conditions": "1 µM", "remaining binding [%]": 93}
{"SMILES": "COc1cnc(Nc2cccc(S(N)(=O)=O)c2)nc1N1CCN(c2ccccc2)CC1", "assay": "binding, competition with immobilised ligand", "conditions": "1 µM", "remaining binding [%]": 96}
{"SMILES": "O=C(Nc1c[nH]nc1C(=O)NC1CCNCC1)c1cc(F)cc(F)c1", "assay": "binding, competition with immobilised ligand", "conditions": "1 µM", "remaining binding [%]": 100}
{"SMILES": "CN(C)C(=O)Cn1cc(-c2nc(C3(c4ccc(-c5cnc(N)nc5)cc4)CC3)no2)cn1", "assay": "cell-free assay, competition with immobilised ligand", "conditions": "1 µM", "remaining binding [%]": 100}
{"SMILES": "O=C(c1ccc(Nc2ncc(Cl)c(-c3ccc(Cl)s3)n2)cc1)N1CCC(N2CCCC2)CC1", "assay": "binding, competition with immobilised ligand", "conditions": "1 µM", "remaining binding [%]": 67}
{"SMILES": "CC1CCCN1c1nccc(-c2cnn3ncccc23)n1 (stereo not drawn)", "assay": "binding", "conditions": "1 µM", "remaining binding [%]": 100}
{"SMILES": "c1cncc(-c2cccc(Nc3nccc(NC4CCCCC4)n3)c2)c1", "assay": "binding, competition with immobilised ligand", "conditions": "10 µM", "remaining binding [%]": 89}
{"SMILES": "Nc1ncc2c(n1)-c1c([nH]c3ccc(C#CC4CC4)cc13)CCCC2", "assay": "binding, competition with immobilised ligand", "conditions": "1 µM", "remaining binding [%]": 100}
{"SMILES": "Cn1cc(Cl)c2c(Oc3c(F)cc(Nc4cc(Cl)nc(N)n4)cc3F)ccnc21", "assay": "cell-free assay, competition with immobilised ligand", "conditions": "0.1 µM", "remaining binding [%]": 100}
{"SMILES": "O=C(NCCCN1CCOCC1)c1ccc(Nc2nccc(-c3cc4ccccc4s3)n2)cc1", "assay": "binding, competition with immobilised ligand", "conditions": "1 µM", "remaining binding [%]": 78}
{"SMILES": "C[C@@H]1CCN(c2nccc(-c3cnn4ncccc34)n2)C1", "assay": "binding", "conditions": "1 µM", "remaining binding [%]": 100}
{"SMILES": "O=C(c1ccc(Nc2ncc(Cl)c(-c3cc4ccccc4s3)n2)cc1)N1CCC(N2CCCC2)CC1", "assay": "binding, competition with immobilised ligand", "conditions": "1 µM", "remaining binding [%]": 65}
{"SMILES": "Cc1noc([C@H]2C[C@@H](c3ccc(C(F)(F)F)cc3)CN(C(=O)N3CCS(=O)(=O)C3)C2)n1", "assay": "cell-free assay, competition with immobilised ligand", "conditions": "1 µM", "remaining binding [%]": 100}
{"SMILES": "Cc1cnn2ncc(-c3ccnc(N(C)C)n3)c2c1", "assay": "binding", "conditions": "1 µM", "remaining binding [%]": 94}
{"SMILES": "CCOC(=O)c1cc2cc(-c3cc(C(=O)NCc4ccc(C(=O)O)cc4)nn3C)ccc2[nH]1", "assay": "cell-free assay, competition with immobilised ligand", "conditions": "0.1 µM", "remaining binding [%]": 99}
{"SMILES": "N[C@@H]1CCN(c2nccc(-c3cnn4ncccc34)n2)C1", "assay": "binding", "conditions": "1 µM", "remaining binding [%]": 100}
{"SMILES": "CCCCN(CCCC)C(=O)CN1C[C@@H](c2cc(OC)c3c(c2)OCO3)[C@H](C(=O)O)[C@H]1CC(C)(C)CCC", "assay": "cell-free assay, competition with immobilised ligand", "conditions": "1 µM", "remaining binding [%]": 98.5}
{"SMILES": "COc1ccnn2ncc(-c3ccnc(N(C)C)n3)c12", "assay": "binding", "conditions": "1 µM", "remaining binding [%]": 86}
{"SMILES": "C[C@@H](c1ccc(-n2cnc3c(N)ncnc32)cc1)N1CCc2nn(C)c(Cc3ccccc3)c2C1=O", "assay": "binding, competition with immobilised ligand", "conditions": "0.1 µM", "remaining binding [%]": 95}
